A selection: hits, their analogues and other compounds. The true share with any hit is near 5.7%.
Beta cell apopt – beta cell apoptosis inhibition; INS-1E cytokine-induced death, ATP luminescence, 48 h; percent of positive-control rescue, neutral wells zero; protection from apoptosis, % (no concentration beside the values); 0.8% of 300,000 active; AID 435005;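 active = Every replicate reaches about 75%, or at least half do and their mean reaches it too, limit read from the data; inconclusive = At least half of replicates reach the limit but their mean does not; inactive = Under half of replicates reach the limit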;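 also: 0% = cytokine-treated negative control wells and 100% = positive control rescue; higher means more ATP so stronger rescue from cytokine killing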
SKKanGAS inh – SKKanGAS growth inhibition; S. pyogenes SKKanGAS, kanamycin growth, BacTiter-Glo, 6 h; inhibition, % at 7.5 µM; 1.3% of 300,000 active; AID 1662;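 active = mean replicate score, as percent of positive control median, at least 50; inconclusive = mean below 50 but one replicate at or above 50; inactive = mean and every replicate below 50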;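 also: strain carries kanamycin resistance gene driven by streptokinase promoter and grows in 40 µg/ml kanamycin; loss of luminescence reflects streptokinase promoter inhibition or plain growth inhibition; 0% = median of DMSO wells and 100% = positive control at its reference dose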
T cruzi inh – T. cruzi replication inhibition | T. cruzi beta-gal in NIH3T3, luminescence, 90 h | inhibition, % (no concentration beside the values) | 1.4% of 300,000 active | AID 1885;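 active = mean inhibition across valid replicates above about 55%, limit read from the data; inconclusive = mean below that limit but half or more replicates reach it; inactive = mean below it, under half of replicates reach it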;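 also: signal also drops with host cell toxicity which is not excluded here; 0% = plate median of DMSO wells and 100% = zero luminescence signal; higher percent means less beta-gal luminescence so fewer parasites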
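System: mouse NIH/3T3 fibroblasts infected with β-gal-expressing T. cruzi Tulahuen C4 / Input: NIH/3T3 cells, 5,000 per well / Buffer or medium: Low-serum DMEM with 2% FBS / Probe or stimulus: 5000 reporter trypomastigotes per well / Schedule: ≥90 h infection period, 3 h prior cell attachment / Measured by: GalScreen luminescence, 60 min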
CSC inhib – cancer stem cell inhibition. cancer stem cell-like cells viability, luminescence. inhibition, % at 7.5 µM. 1.1% of 300,000 active; in the data active = inhibition above about 75%; inconclusive = no clear call, values can overlap the other calls; tested in HMLE shEcad cells
Mdm2 MdmX PPI – disrupts the human Mdm2-MdmX interaction; O15151+Q00987; SaOS-2 split-luciferase Mdm2/MdmX complementation, luminescence; inhibition, % at 8 µM; 3% of 330,000 active; AID 485346;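 active = inhibition of at least 50% at 8 µM in the primary screen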
Target sequence (O15151 whole entry, looked up): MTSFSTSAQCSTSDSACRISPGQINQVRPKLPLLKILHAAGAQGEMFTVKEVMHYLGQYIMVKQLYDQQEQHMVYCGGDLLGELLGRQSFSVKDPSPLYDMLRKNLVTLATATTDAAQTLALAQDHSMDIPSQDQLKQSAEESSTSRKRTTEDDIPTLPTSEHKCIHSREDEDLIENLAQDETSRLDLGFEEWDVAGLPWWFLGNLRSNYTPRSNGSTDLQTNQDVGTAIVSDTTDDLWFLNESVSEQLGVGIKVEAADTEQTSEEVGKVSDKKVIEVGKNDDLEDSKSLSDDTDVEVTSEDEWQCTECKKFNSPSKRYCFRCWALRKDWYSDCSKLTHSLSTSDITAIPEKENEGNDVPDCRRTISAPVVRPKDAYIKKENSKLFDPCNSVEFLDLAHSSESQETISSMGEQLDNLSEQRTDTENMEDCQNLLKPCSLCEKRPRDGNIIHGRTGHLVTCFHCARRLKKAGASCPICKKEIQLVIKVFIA
Target sequence (Q00987 whole entry, looked up): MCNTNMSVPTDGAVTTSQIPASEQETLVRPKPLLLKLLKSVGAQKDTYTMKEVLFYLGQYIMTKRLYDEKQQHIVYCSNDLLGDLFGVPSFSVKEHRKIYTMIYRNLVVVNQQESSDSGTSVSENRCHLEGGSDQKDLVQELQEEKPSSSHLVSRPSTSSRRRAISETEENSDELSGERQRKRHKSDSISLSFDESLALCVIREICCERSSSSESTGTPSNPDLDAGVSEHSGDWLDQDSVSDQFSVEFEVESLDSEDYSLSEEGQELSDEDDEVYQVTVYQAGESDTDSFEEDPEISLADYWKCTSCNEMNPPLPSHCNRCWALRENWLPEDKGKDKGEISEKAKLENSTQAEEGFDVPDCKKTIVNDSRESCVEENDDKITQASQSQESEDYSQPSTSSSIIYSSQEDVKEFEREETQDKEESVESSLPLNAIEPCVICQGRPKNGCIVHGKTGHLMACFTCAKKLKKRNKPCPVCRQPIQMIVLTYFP
Calb FLC – C. albicans growth modulation with fluconazole; 0.57% of 300,000 active; growth inhibition, % (concentration not given with the values); AID 1979; C. albicans CaCi-2 (fluconazole-resistant clinical isolate) + fluconazole, Alamar Blue growth, 48 h;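 active = growth inhibition above about 58% in most replicates, limit read from the data, passing the limit was not always enough; inconclusive = exactly half the replicates above a set limit; inactive = most replicates below a set limit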;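 also: all wells also contain fluconazole at 8 µg/ml as a sub-toxic cotreatment; 0% = median of DMSO wells and 100% = median of geldanamycin control wells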
* marks the source's active call; other numbers are inactive results; ? = inconclusive; nt = no result shown.

SMILES	Beta cell apopt	SKKanGAS inh	T cruzi inh	CSC inhib	Mdm2 MdmX PPI	Calb FLC
O=C(CN1CCOCC1)NNC(=S)Nc1ccc(Cl)cc1	-3	-6	-1	2	0	0
O=C(COC(=O)c1cc(Cl)nc(Cl)c1)Nc1ccc(Cl)c(S(=O)(=O)N2CCOCC2)c1	1	nt	nt	-12	-6	nt
CCCn1c(=O)n(C)c(=O)c2c(SCC(=O)NC34CC5CC(CC(C5)C3)C4)nc(CC(C)C)nc21	-1	-2	69*	-2	-10	-5
Cc1ccc(-n2cnn(-c3ccc([N+](=O)[O-])cc3[N+](=O)[O-])c2=O)cc1	-2	7	57*	9	-16	12
COc1ccc(NC(=O)c2cc(-c3ccccc3OC)on2)cc1	9	-2	-51	80*	nt	-16
NC(=O)NC(=O)COC(=O)/C=C/c1cccc(Br)c1	-11	9	-3	-18	13	1
O=C(Nc1ccccc1)[C@@H]1CC=C[C@@H]2CCN(Cc3ccc(Cl)c(Cl)c3)C(=O)[C@@H]21	2	20	16	6	21	18
O=C(COC(=O)c1ccc[nH]c1=O)NC1CC1	-8	nt	nt	-23	5	nt
O=C(CCCOc1ccccc1)NNC(=O)c1ccncc1	-1	nt	nt	-13	12	nt
Brc1ccccc1CN1CCN(Cc2c[nH]c3ccccc23)CC1	130*	-2	7	4	48	50
CCCN(CC1CC1)c1nc(C)nc(Nc2c(Cl)cc(Cl)cc2Cl)c1Cl	nt	89*	41	86*	41	-5
Cc1ccc(NC(=O)C2CC2C)cc1S(=O)(=O)N1CCOCC1 (configuration not stated)	1	-10	60*	-3	-9	4
N#C/C(=C\c1ccc(-c2ccccc2C(=O)O)o1)c1nc2ccccc2[nH]1	-2	6	-5	1	-22	3
Cc1cnccc1CN(C)Cc1cn(C)nc1-c1ccc(Oc2ccccc2)cc1	6	14	70*	-6	24	3
CCOC(=O)N1CCN(S(=O)(=O)c2ccc(C(=O)Nc3nnc(C4CC4)o3)cc2)CC1	-4	3	6	6	9	-7
N#Cc1c(N(CCO)CCO)nc(N)c2c(N)nc3c(c12)CC(=O)N3CC1CCCO1 (configuration not stated)	2	-1	-2	-3	6	-5
Brc1ccc(C2C3=C(Nc4ncnn42)c2ccccc2OC3c2ccncc2)cc1 (configuration not stated)	-1	88*	60*	28	29	-19
O=C(N/N=C/c1ccc(-c2ccc(Cl)c(C(=O)O)c2)o1)c1cc2c(ccc3ccccc32)o1	-7	61*	-4	2	13	17
COc1ccc(Sc2nnc(-c3ccccc3)cc2C#N)cc1	5	2	1	6	26	1
COc1ccc(OC)c(Cc2nnc(CCC(=O)NCc3ccc(C)s3)o2)c1	4	10	-17	-13	-2	-25
Cc1oc(C(C)(C)C)cc1C(=O)N1CCN(C(c2ccccc2)c2ccccc2)CC1	14	63*	nt	49	19	5
COc1cc(NC(=S)NC(=O)C(C)C)ccc1NC(=O)c1cc2ccccc2o1	2	-3	10	5	18	4
Cc1ccc(C)c(C(=O)OCC(=O)N(C)c2ccccc2)c1	nt	-2	4	-16	-22	8
O=C(C[n+]1ccccc1)Nc1ccc(Oc2ccccc2)cc1	1	1	6	29	2	22
CC(=O)N(Cc1ccc(F)cc1)C1=C(NCc2ccccc2)C(=O)c2ccccc2C1=O	nt	26	67*	nt	nt	89*
SMILES	Beta cell apopt	SKKanGAS inh	T cruzi inh	CSC inhib	Mdm2 MdmX PPI	Calb FLC
Cc1ccc(N2CN(CCc3ccccc3)CNC2=S)cc1	0	-15	nt	-7	6	20
C=CCN1C(=O)/C(=C/c2ccc(OC(C)=O)c(OCC)c2[N+](=O)[O-])SC1=S	nt	77*	7	nt	nt	56
C/C=C/c1ccc(OCCCCN2CC(C)CC(C)C2)c(OC)c1 (configuration not stated)	-7	1	55*	47	8	-7
CC1CCN(CC(O)COCCC23CC4CC(CC(C4)C2)C3)CC1 (configuration not stated)	14	-10	61*	52	36	19
CC(C)n1nnc(-c2ccc(OCc3ccccc3F)cc2)n1	3	11	-6	11	-104	2
COc1ccc2c(c1)c(/C=C/c1cc[n+](C)cc1)cn2C	49	6	41	-25	5	81*
CC(C(Sc1ccccc1N)c1ccccc1)[N+](=O)[O-] (configuration not stated)	-2	4	-26	94*	36	-2
c1ccc2c(c1)OCC(CNc1ncnc3sccc13)O2 (configuration not stated)	107*	-3	-72	8	nt	80*
CC(=O)c1ccccc1-c1csc2ncnc(Sc3nnnn3C)c12	-35	nt	nt	24	32	nt
O=C(NC(=S)Nn1cnc2c(cnn2-c2ccccc2)c1=O)c1ccccc1	0	9	6	nt	-5	35
Cc1cc(C)cc(OCC(=O)OC(C)C(=O)Nc2ccc(Cl)cn2)c1 (configuration not stated)	-2	-1	-4	nt	16	1
C[C@]1(CC/C(=C/CO)CO)[C@H](CO)CC[C@@]23COC(=O)C2=CCC[C@@H]31	-2	nt	nt	-5	-19	nt
Cc1ccc2c(c1)N(CC(=O)NCCCN1CC(C)CC(C)C1)C(=O)c1cccnc1O2 (configuration not stated)	0	-1	-8	nt	20	-1
Cc1ccc(S(=O)(=O)Nc2ccc(O)c(Sc3ncn[nH]3)c2)cc1	nt	-6	1	4	17	10
Cc1c(C(=O)Nc2nccs2)sc2nc(-c3cccs3)cc(C(F)(F)F)c12	35	95*	53	25	42	-15
Cc1[nH]c2ccccc2c1SCc1nnc(SCc2ccc(Cl)cc2)n1C	-1	37	59*	7	32	-7
Cc1cc(Nc2ccccc2)n(-c2ccccc2)n1	-3	3	8	-11	12	-2
C=CCn1c(O)c2ccc(C(=O)N=NC(=O)COc3ccccc3F)cc2c1O	0	-12	-1	-2	-1	-5
Cc1ccccc1Nc1nc(N)nc(-c2oc3ccccc3c2C)n1	-21	-11	56*	19	-42	9
COCCCn1c(SCc2ccccc2)nc2cc(OC)c(OC)cc2c1=N	3	8	56*	68	19	16
CCC12CN3CC(CC)(CN(C1)C3c1ccc([N+](=O)[O-])o1)C2=O (configuration not stated)	2	-11	60*	-11	0	3
Cc1ccn2c(NC3CCCCC3)c(C(C)C)nc2c1	-7	3	-21	-10	-5	5
COc1ccc(/C=C/C(=O)OC(C)CN2CCCCC2)cc1 (configuration not stated)	2	0	4	-8	22	-4

Compound activity deposited in PubChem BioAssay by several laboratories.
